Laboratory results published in ChEMBL document CHEMBL1811814, “Synthesis and evaluation of indole, pyrazole, chromone and pyrimidine based conjugates for tumor growth inhibitory activities--development of highly efficacious cytotoxic agents” (Eur J Med Chem, 2010).

Tests used:
Format in all cases: functional
CAKI-1 [1] = assay: Growth inhibition of human Caki1 cells
HOP-62 = assay: Growth inhibition of human HOP62 cells
CCRF-CEM = assay: Growth inhibition of human CCRF-CEM cells
UACC-257 [2] = assay: Growth inhibition of human UACC257 cells
786-0 [3] = assay: Growth inhibition of human 786-0 cells assessed tumor cell growth at 10^-5 M; set-up: scale not given: the % may be the effect or the level left
Outline: (§1)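 NCI 60-human-tumor-cell-line panel screen. Each compound was tested at a single concentration of 10^-5 M, and percent growth of tumor cells was recorded for each cell line. Growth inhibition was expressed from these percent-growth values.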

OVCAR-8 [4] = assay: Growth inhibition of human OVCAR8 cells
Malme-3M = assay: Growth inhibition of human MALME-3M cells assessed tumor cell growth at 10^-5 M; set-up: scale not given: the % may be the effect or the level left; outline: as §1
HL-60(TB) [5] = assay: Growth inhibition of human HL-60(TB) cells
A549 = assay: Growth inhibition of human A549 cells assessed tumor cell growth at 10^-5 M; set-up: scale not given: the % may be the effect or the level left; outline: as §1
T47D = assay: Growth inhibition of human T47D cells
NCI-H23 = assay: Growth inhibition of human NCI-H23 cells
U-251 [6] = assay: Growth inhibition of human U251 cells assessed tumor cell growth at 10^-5 M; set-up: scale not given: the % may be the effect or the level left
Outline: (§2)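 Single-dose screen at 10^-5 M across the 60 human tumor cell line panel, run to NCI standards. The value is the percent growth of each cell line in the presence of compound. Compounds active at this dose moved on to five-concentration testing (10^-4 to 10^-8 M).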

DU-145 = assay: Growth inhibition of human DU145 cells
MDA-MB-468 = assay: Growth inhibition of human MDA-MB-468 cells assessed tumor cell growth at 10^-5 M; set-up: scale not given: the % may be the effect or the level left; outline: as §1
786-0 [7] = assay: Growth inhibition of human 786-0 cells
SK-MEL-5 [8] = assay: Growth inhibition of human SK-MEL-5 cells
HL-60(TB) [9] = assay: Growth inhibition of human HL-60(TB) cells assessed tumor cell growth at 10^-5 M; set-up: scale not given: the % may be the effect or the level left
Outline: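 HL-60(TB), part of the 60-line panel, tested at a single concentration of 10^-5 M. The read-out is percent tumor cell growth relative to untreated growth.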

UACC-257 [10] = assay: Growth inhibition of human UACC257 cells assessed tumor cell growth at 10^-5 M; set-up: scale not given: the % may be the effect or the level left; outline: as §2
[11] = Growth inhibition of human RPMI8266 cells
UACC-62 = assay: Growth inhibition of human UACC62 cells
RXF 393 = assay: Growth inhibition of human RXF393 cells assessed tumor cell growth at 10^-5 M; set-up: scale not given: the % may be the effect or the level left; outline: as §1
HT-29 = assay: Growth inhibition of human HT-29 cells
NCI-H322M [12] = assay: Growth inhibition of human NCI-H322M cells
NCI-H522 [13] = assay: Growth inhibition of human NCI-H522 cells assessed tumor cell growth at 10^-5 M; set-up: scale not given: the % may be the effect or the level left; outline: as §1
OVCAR-8 [14] = assay: Growth inhibition of human OVCAR8 cells assessed tumor cell growth at 10^-5 M; set-up: scale not given: the % may be the effect or the level left; outline: as §1
IGROV-1 = assay: Growth inhibition of human IGROV1 cells assessed tumor cell growth at 10^-5 M; set-up: scale not given: the % may be the effect or the level left; outline: as §1
HCT-116 = assay: Growth inhibition of human HCT116 cells assessed tumor cell growth at 10^-5 M; set-up: scale not given: the % may be the effect or the level left; outline: as §1
[15] = Growth inhibition of human Hs 578T cells
SK-MEL-5 [16] = assay: Growth inhibition of human SK-MEL-5 cells assessed tumor cell growth at 10^-5 M; set-up: scale not given: the % may be the effect or the level left; outline: as §1
U-251 [17] = assay: Growth inhibition of human U251 cells
SW-620 = assay: Growth inhibition of human SW620 cells assessed tumor cell growth at 10^-5 M; set-up: scale not given: the % may be the effect or the level left; outline: as §2
MDA-MB-231 = assay: Growth inhibition of human MDA-MB-231 cells
NCI-H322M [18] = assay: Growth inhibition of human NCI-H322M cells assessed tumor cell growth at 10^-5 M; set-up: scale not given: the % may be the effect or the level left; outline: as §1
CAKI-1 [19] = assay: Growth inhibition of human Caki1 cells assessed tumor cell growth at 10^-5 M; set-up: scale not given: the % may be the effect or the level left; outline: as §1
PC-3 = assay: Growth inhibition of human PC3 cells assessed tumor cell growth at 10^-5 M; set-up: scale not given: the % may be the effect or the level left; outline: as §1
KM12 = assay: Growth inhibition of human KM12 cells
SF-268 = assay: Growth inhibition of human SF268 cells assessed tumor cell growth at 10^-5 M; set-up: scale not given: the % may be the effect or the level left; outline: as §1
MDA-MB-435 = assay: Growth inhibition of human MDA-MB-435 cells assessed tumor cell growth at 10^-5 M; set-up: scale not given: the % may be the effect or the level left; outline: as §1
BT-549 [20] = assay: Growth inhibition of human BT549 cells assessed tumor cell growth at 10^-5 M; set-up: scale not given: the % may be the effect or the level left; outline: as §1
COLO 205 = assay: Growth inhibition of human COLO205 cells
SK-MEL-2 [21] = assay: Growth inhibition of human SK-MEL-2 cells assessed tumor cell growth at 10^-5 M; set-up: scale not given: the % may be the effect or the level left; outline: as §1
BT-549 [22] = assay: Growth inhibition of human BT549 cells
SNB-75 = assay: Growth inhibition of human SNB75 cells
SK-MEL-2 [23] = assay: Growth inhibition of human SK-MEL-2 cells
OVCAR-5 = assay: Growth inhibition of human OVCAR5 cells assessed tumor cell growth at 10^-5 M; set-up: scale not given: the % may be the effect or the level left; outline: as §1
SF-295 = assay: Growth inhibition of human SF295 cells assessed tumor cell growth at 10^-5 M; set-up: scale not given: the % may be the effect or the level left; outline: as §1
ACHN = assay: Growth inhibition of human ACHN cells
NCI-H522 [24] = assay: Growth inhibition of human NCI-H522 cells
MOLT-4 = assay: Growth inhibition of human MOLT4 cells assessed tumor cell growth at 10^-5 M; set-up: scale not given: the % may be the effect or the level left; outline: as §1
TK-10 = assay: Growth inhibition of human TK10 cells assessed tumor cell growth at 10^-5 M; set-up: scale not given: the % may be the effect or the level left; outline: as §2
LOX IMVI = assay: Growth inhibition of human LOXIMVI cells assessed tumor cell growth at 10^-5 M; set-up: scale not given: the % may be the effect or the level left; outline: as §1
HCC 2998 = assay: Growth inhibition of human HCC2998 cells assessed tumor cell growth at 10^-5 M; set-up: scale not given: the % may be the effect or the level left; outline: as §1
[25] = read-out: LC50 (the source's name)

Question: With `O=C1/C(=C\c2ccccn2)c2ccccc2N1c1c(Cl)cccc1Cl` as the compound, how does the GI50 (CAKI-1 [1]) read?
Answer: 1.3 µM

Question: What about the CC50 (CAKI-1 [1]; [25]) of the same compound?
Answer: 7.4 µM

Question: And the GI50 (HOP-62)?
Answer: 2.3 µM

Question: And the CC50 (HOP-62; [25])?
Answer: 89.1 µM

Question: What about the GI50 (CCRF-CEM) of the same compound?
Answer: 3.2 µM

Question: What about the CC50 (CCRF-CEM; [25]) of the same compound?
Answer: > 100 µM

Question: And the GI50 (UACC-257 [2])?
Answer: 1.7 µM

Question: What about the CC50 (UACC-257 [2]; [25]) of the same compound?
Answer: 18.2 µM

Question: And the Activity (786-0 [3])?
Answer: -81.44%

Question: And the GI50 (OVCAR-8 [4])?
Answer: 2.1 µM

Question: And the CC50 (OVCAR-8 [4]; [25])?
Answer: > 100 µM

Question: What about the Activity (Malme-3M) of the same compound?
Answer: 67.26%

Question: And the GI50 (HL-60(TB) [5])?
Answer: 3.8 µM

Question: What about the CC50 (HL-60(TB) [5]; [25]) of the same compound?
Answer: > 100 µM

Question: What about the Activity (A549) of the same compound?
Answer: 50.33%

Question: What about the GI50 (T47D) of the same compound?
Answer: 2.3 µM

Question: What about the CC50 (T47D; [25]) of the same compound?
Answer: > 100 µM

Question: And the GI50 (NCI-H23)?
Answer: 3.5 µM

Question: What about the LC50 (concentration killing 50% of cells) (NCI-H23) of the same compound?
Answer: > 100 µM

Question: And the Activity (U-251 [6])?
Answer: -2.48%

Question: And the GI50 (DU-145)?
Answer: 2.1 µM

Question: And the CC50 (DU-145; [25])?
Answer: 9.1 µM

Question: And the Activity (MDA-MB-468)?
Answer: -17.24%

Question: What about the GI50 (786-0 [7]) of the same compound?
Answer: 1.9 µM

Question: What about the CC50 (786-0 [7]; [25]) of the same compound?
Answer: 6.6 µM

Question: And the GI50 (SK-MEL-5 [8])?
Answer: 1.6 µM

Question: And the CC50 (SK-MEL-5 [8]; [25])?
Answer: 5.7 µM

Question: What about the Activity (HL-60(TB) [9]) of the same compound?
Answer: 1.39%

Question: And the Activity (UACC-257 [10])?
Answer: 59.3%

Question: What about the GI50 [11] of the same compound?
Answer: 2.2 µM

Question: And the CC50 [11, 25]?
Answer: > 100 µM

Question: What about the GI50 (UACC-62) of the same compound?
Answer: 1.6 µM

Question: And the CC50 (UACC-62; [25])?
Answer: 6.9 µM

Question: And the Activity (RXF 393)?
Answer: -35.21%

Question: What about the GI50 (HT-29) of the same compound?
Answer: 2.1 µM

Question: What about the CC50 (HT-29; [25]) of the same compound?
Answer: 9.1 µM

Question: What about the GI50 (NCI-H322M [12]) of the same compound?
Answer: 2.8 µM

Question: What about the CC50 (NCI-H322M [12]; [25]) of the same compound?
Answer: 28.8 µM

Question: What about the Activity (NCI-H522 [13]) of the same compound?
Answer: 36.79%

Question: And the Activity (OVCAR-8 [14])?
Answer: 4.47%

Question: And the Activity (IGROV-1)?
Answer: 8.25%

Question: What about the Activity (HCT-116) of the same compound?
Answer: -94.37%

Question: What about the GI50 [15] of the same compound?
Answer: 5.6 µM

Question: And the CC50 [15, 25]?
Answer: > 100 µM

Question: What about the Activity (SK-MEL-5 [16]) of the same compound?
Answer: 23.68%

Question: What about the GI50 (U-251 [17]) of the same compound?
Answer: 1.8 µM

Question: What about the CC50 (U-251 [17]; [25]) of the same compound?
Answer: 7.4 µM

Question: What about the Activity (SW-620) of the same compound?
Answer: -56.9%

Question: What about the GI50 (MDA-MB-231) of the same compound?
Answer: 2 µM

Question: What about the CC50 (MDA-MB-231; [25]) of the same compound?
Answer: 29.5 µM

Question: And the Activity (NCI-H322M [18])?
Answer: 61.39%

Question: What about the Activity (CAKI-1 [19]) of the same compound?
Answer: -1.37%

Question: What about the Activity (PC-3) of the same compound?
Answer: 31.44%

Question: What about the GI50 (KM12) of the same compound?
Answer: 1.8 µM

Question: What about the CC50 (KM12; [25]) of the same compound?
Answer: 6.3 µM

Question: What about the Activity (SF-268) of the same compound?
Answer: 7.81%

Question: What about the Activity (MDA-MB-435) of the same compound?
Answer: -5.05%

Question: What about the Activity (BT-549 [20]) of the same compound?
Answer: -17.72%

Question: What about the GI50 (COLO 205) of the same compound?
Answer: 2.3 µM

Question: What about the LC50 (COLO 205) of the same compound?
Answer: > 100 µM

Question: What about the Activity (SK-MEL-2 [21]) of the same compound?
Answer: 48.8%

Question: What about the GI50 (BT-549 [22]) of the same compound?
Answer: 2.4 µM

Question: What about the CC50 (BT-549 [22]; [25]) of the same compound?
Answer: 23.4 µM

Question: What about the GI50 (SNB-75) of the same compound?
Answer: 1.4 µM

Question: And the CC50 (SNB-75; [25])?
Answer: 32.3 µM

Question: What about the GI50 (SK-MEL-2 [23]) of the same compound?
Answer: 2.3 µM

Question: What about the CC50 (SK-MEL-2 [23]; [25]) of the same compound?
Answer: 24.5 µM

Question: What about the Activity (OVCAR-5) of the same compound?
Answer: 122.39%

Question: What about the Activity (SF-295) of the same compound?
Answer: 12.33%

Question: And the GI50 (ACHN)?
Answer: 1.8 µM

Question: What about the CC50 (ACHN; [25]) of the same compound?
Answer: 7.2 µM

Question: And the GI50 (NCI-H522 [24])?
Answer: 1.6 µM

Question: And the LC50 (concentration killing 50% of cells) (NCI-H522 [24])?
Answer: 7.5 µM

Question: And the Activity (MOLT-4)?
Answer: 3.8%

Question: What about the Activity (TK-10) of the same compound?
Answer: 52%

Question: What about the Activity (LOX IMVI) of the same compound?
Answer: -89.2%

Question: What about the Activity (HCC 2998) of the same compound?
Answer: -82.08%
